For orientation: IC50 means the concentration needed to halve the response being measured.

Assay [1] has as its system HepG2. Description: Antiproliferative activity against human HepG2 cells after 48 hrs by MTT assay. It is filed as functional, cell-based. Conditions: HepG2, 48 h. A digest of the protocol:
(§1)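 After 48 h, MTT (5 mg/mL in PBS) added, 4 h at 37 °C, DMSO added, absorbance read at 570 nm. IC50 is the 50% growth-inhibition concentration, mean of three independent experiments.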

Assay [2] in a line: Cytotoxicity against human LO2 cells after 48 hrs by MTT assay. Conditions: L02, 48 h. It is filed as cell-based. The method, boiled down:
as §1
(Formazan colour is commonly taken as a measure of viable cells.)

A further assay deals with LN-229. Description: Induction of cell cycle arrest in human LNT229 cells assessed as accumulation at G2/M phase at 100 uM after 24 hrs by propidium iodide staining-based flow cytometry (reference value: 34%). The class given is functional. A general note: Flow cytometry measures light scatter and fluorescence of single cells or particles in a stream.
Assay [3] has as its system HepG2. As to the kind of experiment: Selectivity index, ratio of IC50 for human LO2 cells to human HepG2 cells.
The subject of assay [4] is HepG2. As to the kind of experiment: Induction of cell cycle arrest in human HepG2 cells assessed as accumulation at G0/G1 phase at IC50 after 24 hrs by propidium iodide staining-based flow cytometry (reference value: 67.5%). The class given is functional.
Assay [5] has as its system HepG2. Description: Induction of cell cycle arrest in human HepG2 cells assessed as accumulation at S phase at IC50 after 24 hrs by propidium iodide staining-based flow cytometry (reference value: 16.1%). It is filed as functional.
The test system of assay [6] is HepG2. Description: Induction of cell cycle arrest in human HepG2 cells assessed as accumulation at G2/M phase at IC50 after 24 hrs by propidium iodide staining-based flow cytometry (reference value: 16.4%). The class given is functional.
In assay [7] the test system is HepG2. As to the kind of experiment: Induction of apoptosis in human HepG2 cells assessed as viable cells at IC50 after 4 hrs by annexin V-FITC/propidium iodide staining-based flow cytometry (reference value: 98.6%). The class given is functional.
Assay [8] concerns HepG2. As to the kind of experiment: Induction of apoptosis in human HepG2 cells assessed as viable cells at IC50 after 24 hrs by annexin V-FITC/propidium iodide staining-based flow cytometry (reference value: 90.5%). It is filed as functional.
The subject of assay [9] is HepG2. As to the kind of experiment: Induction of apoptosis in human HepG2 cells assessed as nectrotic cells at IC50 after 4 hrs by annexin V-FITC/propidium iodide staining-based flow cytometry (reference value: 0.46%). It is filed as functional.
Assay [10] concerns HepG2. As to the kind of experiment: Induction of apoptosis in human HepG2 cells assessed as nectrotic cells at IC50 after 24 hrs by annexin V-FITC/propidium iodide staining-based flow cytometry (reference value: 6.70%). It is filed as functional.
The subject of assay [11] is HepG2. Description: Induction of apoptosis in human HepG2 cells assessed as early apoptotic cells at IC50 after 4 hrs by annexin V-FITC/propidium iodide staining-based flow cytometry (reference value: 0.41%). It is filed as functional.
The test system of assay [12] is HepG2. Description: Induction of apoptosis in human HepG2 cells assessed as late apoptotic cells at IC50 after 4 hrs by annexin V-FITC/propidium iodide staining-based flow cytometry (reference value: 0.53%). It is filed as functional.
The test system of assay [13] is HepG2. Description: Induction of apoptosis in human HepG2 cells assessed as late apoptotic cells at IC50 after 24 hrs by annexin V-FITC/propidium iodide staining-based flow cytometry (reference value: 1.77%). It is filed as functional.
Assay [14] relates to HepG2. Description: Induction of apoptosis in human HepG2 cells assessed as early apoptotic cells at IC50 after 24 hrs by annexin V-FITC/propidium iodide staining-based flow cytometry (reference value: 0.41%).
A further assay deals with T-24. As to the kind of experiment: Induction of cell cycle arrest in human T24 cells assessed as accumulation at G2/M phase at 160 uM after 24 hrs by propidium iodide staining-based flow cytometry (reference value: 14.45%). It is filed as functional.
For the next assay, the system named is BGC-823. As to the kind of experiment: Induction of apoptosis in human BGC823 cells at 80 uM after 24 hrs by annexin V-FITC/propidium iodide staining-based flow cytometry (reference value: 1.5%). The class given is functional.

As to `O=c1c(-c2ccc(O)cc2)coc2cc(O)cc(O)c12` [GENISTEIN], the concentration for half-maximal inhibition (IC50) (with HepG2 [1]; in assay [2]) was above 100 µM throughout. Besides, the Activity in the assay on LN-229 was found to be 58%.
As to `COC(=O)[C@H](C)NP(=O)(Oc1ccccc1)Oc1ccc2c(=O)c(-c3ccc(OC(C)=O)cc3)coc2c1` (some centres not stated), the IC50 in the assay with HepG2 [1] is 5.5 µM; in assay [2], 24.3 µM. Besides, the “Ratio IC50” value in the assay with HepG2 [3] is given as 4.418. The Activity in the assay on HepG2 [4] was found to be 0.7%; in the assay with HepG2 [5], 1.2%; in the assay on HepG2 [6], 98.1%; in the assay with HepG2 [7] it was 97.12%; with HepG2 [8], 51.19%; with HepG2 [9], 0.76%. For the same molecule, the Activity in the assay with HepG2 [10] came out at 2.08%; in the assay on HepG2 [11], 0.69%; in the assay on HepG2 [12] it was 1.43%; in the assay on HepG2 [13], 2.56%; with HepG2 [14], 44.16%.
With `COC(=O)[C@H](C)NP(=O)(Oc1ccccc1)Oc1cc(OC(C)=O)c2c(=O)cc(-c3ccc(OC(C)=O)cc3)oc2c1` (some centres not stated), the IC50 is 9 µM with HepG2 [1] and 22.2 µM in assay [2]. In addition, in the assay with HepG2 [3], the “Ratio IC50” value is 2.467. For the same molecule, the Activity in the assay on HepG2 [4] was 11%; in the assay with HepG2 [5], 16.4%; in the assay with HepG2 [6], 72.6%; in the assay on HepG2 [7] it was 89.02%; in the assay with HepG2 [8] it was 85.42%; in the assay on HepG2 [9], 3.58%. Also, the Activity with HepG2 [10] turned out to be 9.88%; with HepG2 [11], 0.45%; in the assay on HepG2 [12] it was 6.95%; with HepG2 [13] it was 3.4%; with HepG2 [14] it was 1.31%.
Take `COC(=O)[C@H](C)NP(=O)(Oc1ccccc1)Oc1cc(OC(C)=O)c2c(=O)c(-c3ccc(OC(C)=O)cc3)coc2c1` (some centres not stated): the IC50 in the assay with HepG2 [1] worked out at 6.6 µM; in [2] it was 11.9 µM. Moreover, in the assay on HepG2 [3], the “Ratio IC50” value is on record as 1.803. The Activity in the assay on HepG2 [4] amounted to 1.6%; with HepG2 [5], 1.8%; in the assay with HepG2 [6], 96.6%; with HepG2 [7], 97.07%; in the assay with HepG2 [8], 74.34%; in the assay with HepG2 [9] it was 0.97%. For the same molecule, the Activity in the assay with HepG2 [10] turned out to be 18.62%; in the assay with HepG2 [11], 0.74%; in the assay on HepG2 [12] it was 1.22%; in the assay with HepG2 [13] it was 3.06%; in the assay on HepG2 [14], 3.99%.
Consider `O=c1cc(-c2ccc(O)cc2)oc2cc(O)cc(O)c12` [APIGENIN], for which the IC50 was 70.2 µM in the assay with HepG2 [1] and above 100 µM in [2]. Also, the “Ratio IC50” value in the assay with HepG2 [3] was above 1.425. In addition, the Activity in the assay on T-24 is 37.94%.
In the case of `O=c1c(-c2ccc(O)cc2)coc2cc(O)ccc12` [DAIDZEIN], the IC50 (with HepG2 [1]; in assay [2]) was above 100 µM each time. In the assay with BGC-823, the Activity turned out to be 32.5%.

The record behind these values is ChEMBL document CHEMBL3769357, “Phosphoramidate protides of five flavones and their antiproliferative activity against HepG2 and L-O2 cell lines” (Eur J Med Chem, 2016).
